In article PMC7982131 (Circulation. Heart Failure, 2021):
One block for each compound: values may come before it.

Key:
other GPCRs = experiment: GPCR selectivity assays, cardiovascular receptor safety panel; format: binding, human; conditions: tested up to 30 µmol/L
[1] = Plasma concentrations of BMS-986224 in the RHR studies; format: in vivo, rat; conditions: for steady-state plasma concentration: SC 10-day infusion
Outline: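 Renal hypertensive rat model in male Sprague-Dawley rats. Dosing was either a 10-day SC infusion by osmotic minipump or oral BID dosing at 0.1 and 1 mg/kg. The SC low dose targeted a steady-state level of ≈100 nmol/L, and the high dose targeted ≈10-fold more. The oral doses targeted ≈200 nmol/L at peak or trough. Peak, trough and steady-state plasma levels were measured, and AUC(0–24) was derived.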

[2] = test system: RHR (renal hypertensive rat) model; experiment: RHR model, subcutaneous infusion via osmotic minipump; format: in vivo; conditions: SC infusion
Outline: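 Renal hypertensive rats (male Sprague-Dawley) received test compound for 10 days by subcutaneous osmotic minipump. The low dose targeted a steady-state plasma level of ≈100 nmol/L; the high dose targeted ≈10-fold more. SV, CO and diastolic parameters were assessed by echocardiography, with cardiac fibrosis and heart weight also scored. One-way ANOVA with Tukey or Dunnett tests was used.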

[3] = test system: instrumented anesthetized rats; experiment: Acute hemodynamics, 15-min IV infusion of BMS-986224; format: in vivo, rat; conditions: for CO percentage change from baseline / SV percentage change from baseline: 15 min
Outline: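 Male Sprague-Dawley rats (≥250 g), anesthetized and surgically instrumented, received a 15-min IV infusion of test compound at 1, 10 or 100 μg/kg per min, then a 15-min washout. Vehicle-infused rats served as comparison. SV, CO, dP/dtmax, HR and mean arterial pressure were expressed as percentage change from baseline. Plasma exposure was sampled at each dose.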

[4] = Plasma exposure during and after IV infusion, anesthetized cannulated rats; format: in vivo, rat
[5] = test system: RHR (renal hypertensive rat) model; experiment: RHR model, oral QD study; format: in vivo; conditions: both doses (0.06 and 0.2 mg/kg)
[6] = test system: RHR (renal hypertensive rat) model; experiment: RHR model, oral BID study; format: in vivo
human APJ [7] = target: T1, human APJ (Homo sapiens, UniProt P35414); experiment: cAMP inhibition assay, HEK293 ZF cells; format: cell-based
T1 sequence (P35414 1-380): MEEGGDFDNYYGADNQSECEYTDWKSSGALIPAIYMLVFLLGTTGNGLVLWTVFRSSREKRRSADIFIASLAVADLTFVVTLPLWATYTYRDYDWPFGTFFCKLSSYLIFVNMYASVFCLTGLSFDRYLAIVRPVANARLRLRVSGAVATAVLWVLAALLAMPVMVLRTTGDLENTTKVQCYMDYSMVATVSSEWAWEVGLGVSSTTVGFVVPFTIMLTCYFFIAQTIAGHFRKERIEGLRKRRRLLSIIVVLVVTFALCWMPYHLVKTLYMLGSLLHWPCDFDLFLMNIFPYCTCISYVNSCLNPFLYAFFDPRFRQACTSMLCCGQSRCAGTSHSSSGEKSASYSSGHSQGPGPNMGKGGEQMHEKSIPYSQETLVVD

human APJ [8] = target: T1, human APJ; experiment: BRET-based biosensor assays; format: cell-based
[9] = test system: instrumented anesthetized rats; experiment: Acute hemodynamics, dobutamine single dose 15-min IV infusion; format: in vivo, rat; conditions: 1 μg/kg/min IV, N=8
Outline: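 Male Sprague-Dawley rats (≥250 g), anesthetized and surgically instrumented; test agents given as a 15-min IV infusion followed by a 15-min washout. Cardiac output and heart rate were expressed as percentage change from baseline during and after infusion. Paired Student t test was used for significance.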

[10] = 40 mg/kg/day SC infusion, BID study

steady-state plasma concentration ([1]; HD): 2686 nmol/L
steady-state plasma concentration ([1]; low dose): 102 nmol/L
area under the plasma drug concentration−time curve (0–24) ([1]; oral 0.1 mg/kg BID): 3.42 µM·h
peak plasma concentration ([1]; oral 0.1 mg/kg BID): 205 ± 11 nmol/L
trough plasma concentration ([1]; oral 0.1 mg/kg BID): 25 ± 4 nmol/L
area under the plasma drug concentration−time curve (0–24) ([1]; oral 1 mg/kg BID): 34.3 µM·h
peak plasma concentration ([1]; oral 1 mg/kg BID): 2095 ± 161 nmol/L
trough plasma concentration ([1]; oral 1 mg/kg BID): 302 ± 29 nmol/L
Plasma exposure ([4]; 1 μg/kg per minute IV): 95 ± 5 nmol/L
free plasma concentration at the minimum effective dose ([4]; adjusted for protein binding, 1 μg/kg per minute): 2 nM
EC50 (human APJ [7]): 0.02 ± 0.02 nM
signaling bias relative to (Pyr1) apelin-13 (human APJ [8]): lack of bias
relative activity vs (Pyr1) apelin-13, ΔLog (RA) (human APJ [8]; ratio of Ymax and EC50, each signaling readout): > 0
SMILES: CCOCc1nc(O)c(-c2nnc(Cc3ccc(Cl)cn3)o2)c(O)c1-c1c(OC)cccc1OC [BMS-986224]
binding/activity at other GPCRs (other GPCRs): did not bind other GPCRs
other measured parameters (diastolic parameters, cardiac fibrosis, heart weight) [2]: without affecting
SV and CO ([2]; high dose 3 mg/kg/day, 3 mg/kg/day): not noted
CO percentage change from baseline ([3]; 1 μg/kg/min IV): 8.2%
SV percentage change from baseline ([3]; 1 μg/kg/min IV): 6.0%
decrease in mean arterial pressure from baseline ([3]; 10 μg/kg per minute, P<0.001 versus vehicle): 1.9%
CO percentage change from baseline ([3]; 10 μg/kg/min IV): 15.4%
SV percentage change from baseline ([3]; 10 μg/kg/min IV): 12.6%
CO percentage change from baseline ([3]; 100 μg/kg/min IV): 15.9%
SV percentage change from baseline ([3]; 100 μg/kg/min IV): 12.3%
maximum increase in CO ([3]; 15-min IV infusion): ≈ 15%
maximum effective dose ([3]; based on the increases in CO): 10 μg/kg per minute
minimum effective dose ([3]; based on the increases in CO): 1 μg/kg per minute
SV and CO [5]: increased
LV mass or EF vs vehicle ([6]; oral BID, trough): no significant differences

SMILES: CC(CCc1ccc(O)cc1)NCCc1ccc(O)c(O)c1 (centres unmarked) [Dobutamine]
Cardiac output % change from baseline [9]: 11.2%

SMILES: CCOC(=O)[C@H](CCc1ccccc1)N[C@@H](C)C(=O)N1CCC[C@H]1C(=O)O [Enalapril]
LV end-diastolic volume vs vehicle [6, 10]: increased
LV mass, heart weight, and EF vs vehicle [6, 10]: reduced
SV, CO, and HR vs vehicle [6, 10]: without significant effect
